# From PubChem BioAssay
# TAAR1 antagonist: antagonists of human TAAR1 | Q96RJ0 | inhibition, % at 3 µM | CHO RD-HGA16 TAAR1, Fluo-8 calcium fluorescence, antagonist | hit rate 1.5% among 360,000 | AID 624466;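 active means inhibition above a per-plate cutoff, the mean inhibition of test compounds on that plate plus 3 SD, cut at about 49% in these data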;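 further: 0% = DMSO plus EC80 beta-PEA response and 100% = DMSO alone without agonist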
# Target sequence (Q96RJ0 whole entry, looked up): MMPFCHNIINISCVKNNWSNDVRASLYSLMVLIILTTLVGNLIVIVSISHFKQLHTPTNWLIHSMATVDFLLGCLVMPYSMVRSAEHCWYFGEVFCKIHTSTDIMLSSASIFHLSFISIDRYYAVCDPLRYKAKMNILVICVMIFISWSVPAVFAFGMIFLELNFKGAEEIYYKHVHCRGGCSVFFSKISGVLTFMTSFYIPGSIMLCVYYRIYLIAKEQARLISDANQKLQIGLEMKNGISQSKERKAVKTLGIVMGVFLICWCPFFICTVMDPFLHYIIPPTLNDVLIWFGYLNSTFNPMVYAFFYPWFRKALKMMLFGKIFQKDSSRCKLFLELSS
#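 Assay system: RD-HGA16 CHO cells with stable hTAAR1 and Gα16 / Reagent: EC80 β-phenethylamine stimulus / Doses: 3 µM, single point / Timing: dye loading 75 min at 37 °C, then 30 min room temperature / Measured by: Fluo-8 intracellular calcium dye fluorescence, real-time kinetic reads / Controls: vehicle wells and EC80 agonist wells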
# TAAR1 ag: agonists of human TAAR1. Q96RJ0. CHO RD-HGA16 TAAR1, Fluo-8 calcium fluorescence; vehicle wells 0%, saturating PEA agonist 100%. activation, % at 3 µM. hit rate 0.99% among 360,000. AID 624467;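 active means activation above the mean activation of all test compounds in the run plus 3 SD, cut at about 38% in these data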
#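 System: CHO-derived RD-HGA16 cells with stable Gα16 and human TAAR1. Times: 17-24 h plating, Fluo-8 75 min 37 °C, 30 min RT. Measured by: calcium-sensitive Fluo-8 signal, excitation 470-495, emission 515-575 nm. Read-out basis: % activation relative to PEA EC100 response. Control set: DMSO and PEA EC100. Repeats: no replicates (n 1).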
# M1 antag: antagonists of human M1 muscarinic receptor; inhibition, % at 3 µM; CHO-K1 hM1, Fluo-8 calcium fluorescence, ACh EC80 antagonist; hit rate 1.3% among 360,000; P11229;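 active means percent inhibition above its own plate's cutoff, namely the mean of that plate's compound wells plus 3 SD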;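 further: peak over basal fluorescence ratio during 140 s after agonist addition; 0% = ACh EC80 plus DMSO and 100% = DMSO alone without agonist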
# M1 ag: activates human CHRM1 receptor | P11229 | CHO-K1 hM1, Fluo-8 calcium fluorescence, agonist mode; 0% DMSO, 100% acetylcholine EC100 | activation, % at 3 µM | hit rate 0.33% among 360,000 | AID 588814;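 active means activation above the run's mean compound activation plus 3 SD, cut at about 16% in these data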;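 further: peak over basal fluorescence ratio within a 140 s kinetic read after compound addition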
# M1 PAM: human CHRM1 positive allosteric modulation; activation, % at 3 µM; P11229; CHO-K1 hM1, Fluo-8 calcium fluorescence, ACh EC20; 0% = ACh EC20, 100% = maximal ACh; hit rate 0.088% among 360,000; in the data active means activation above about 19%, passing the limit was not always enough
# * marks the source's active call; other numbers are inactive results; x = no result given. Hits are enriched below; roughly 3.4% of the tested compounds scored in any of these assays.
SMILES,TAAR1 antagonist,TAAR1 ag,M1 antag,M1 ag,M1 PAM
CCC(=O)Nc1nc(CC(=O)Nc2ccccc2OC)cs1,-12,11,-34,-1,11
COc1ccc(-n2nc(C(=O)NCC(=O)NCCCN3CCC(C)CC3)c3ccccc3c2=O)cc1Cl,-15,0,4,-11,-7
CC1=C(C(=O)N(C)C)CC(CC(=O)NC2CCCCC2)C(=O)N1Cc1ccc(F)cc1 (stereo unspecified),-1,1,-22,-2,5
COc1cc(CN2CCN(Cc3ccc([N+](=O)[O-])cc3)CC2)c([N+](=O)[O-])cc1OC,-2,6,5,-9,-4
Nc1[nH]c(C(=O)c2ccccc2)c(-c2ccc(Cl)c(F)c2)c1C(=O)NCCc1c[nH]c2ccccc12,0,14,x,x,x
CCOC(=O)Nc1ccc2c(c1)N(C(=O)CCN(CC)CC)c1ccccc1S2=O (stereo unspecified),-11,2,59*,-9,-27
Cc1ccc(S(=O)(=O)c2c(C)nn(C(C)(C)C)c2OC(=O)c2cccs2)cc1,-6,1,-34,-1,-3
COc1ccc(-c2cc(C(=O)N(C)CCc3ccc(OC)c(OC)c3)c3ccccc3n2)cc1,49*,12,1,0,2
CC(=O)Nc1ccc(SCCC2CCCCN2C)cc1 (stereo unspecified),-21,0,25*,-12,-19
Cc1ccc(C(c2sc3ncnn3c2O)N2CCCCC2)cc1 (stereo unspecified),-16,-1,11,-5,-7
Cc1ccccc1C1c2[nH]c3ccccc3c2C[C@H]2C(=O)N(c3ccccc3C(=O)NCCN3CCOCC3)C(=O)N12 (stereo partly specified),50*,9,-15,3,14
O=S(=O)(c1ccccc1C(F)(F)F)N1CCN(c2ncnc3sccc23)CC1,37,8,29*,0,-19
COC(=O)C1=C(C)N(C)C(=NCC2CC2)NC1c1ccccc1C(F)(F)F (stereo unspecified),-25,1,x,x,x
COc1cc(-c2cc(C(=O)Nc3ccc(S(=O)(=O)NCc4ccco4)cc3)c3ccccc3n2)cc(OC)c1OC,57*,22,28,0,-7
O=C(Nc1ccccc1)N(CCc1nc2ccccc2[nH]1)C1CCCC1,12,10,1,-1,-1
c1ccc(CN2CCCC3CC2c2ccccc23)cc1 (stereo unspecified),-7,0,x,x,x
O=S(=O)(NCC1CCCO1)c1ccc(Cl)c2ccccc12 (stereo unspecified),-11,1,-8,-1,2
COc1ccc(Sc2cccc(Cl)c2)c(C(=O)O)c1,-14,-1,x,x,x
Cc1ccc(S(=O)(=O)CCSc2cccc(C(=O)Nc3ccccc3C(=O)O)c2)cc1,-41,-1,6,-2,37*
Cc1cc(F)ccc1S(=O)(=O)N1CCCOC1CNC(=O)C(=O)NCCc1c[nH]c2ccccc12 (stereo unspecified),33,18,-3,-2,-2
COc1ccc(C(C(O)C(=O)c2c[nH]c3ccccc23)N2CCN(c3ccc(OC)cc3)CC2)cc1 (stereo unspecified),9,38*,-12,9,12
Cc1ccccc1-n1nnnc1SCC(=O)Nc1ccc(S(=O)(=O)N2CCCC2)cc1,-5,12,-13,-2,-2
CCOC(=O)c1csc(-c2ccc(COC(=O)c3ccccc3)o2)n1,x,x,0,-5,-4
Cc1cc(C)c(NC(=O)CN(C)CC(=O)Nc2cccc(S(=O)(=O)N(C)c3ccccc3)c2)c(C)c1,89*,44*,36*,-1,-14
Cc1ccsc1/C=N/NC(=O)c1ccc2nc[nH]c2c1,5,1,14,-2,-10
SMILES,TAAR1 antagonist,TAAR1 ag,M1 antag,M1 ag,M1 PAM
COc1cc(/C=N/Nc2ccnc(=O)[nH]2)ccc1O,-10,5,-5,-2,5
Cc1nnc(N2CCCC(C(=O)NCc3ccc(OC(C)C)cc3)C2)c2nn(-c3ccccc3)c(C)c12 (stereo unspecified),-58,12,41*,-6,-20
Cc1cc(C(=O)CN2C(=O)CCC2=O)c(C)n1Cc1ccccc1,3,40*,-11,0,6
C/C(=N\NC(=O)c1ccc(CSc2cccc3cccnc23)cc1)C1CCCCC1,1,0,-5,52*,-2
Nc1ccc(C#Cc2ccc3c(=O)c4ccccc4oc3c2)cc1,13,2,-3,2,20
O=C(NCCCn1ccnc1)c1ccc(Br)o1,-13,-2,-31,-5,5
